Data on 37 compounds can be found in ChEMBL document CHEMBL4043206, “Anticancer potential of aminomethylidene-diazinanes I. Synthesis of arylaminomethylidene of diazinetriones and its cytotoxic effects tested in glioblastoma cells” (Bioorg Med Chem, 2017).

Series [1] in a line: Solubility in water. The class given is physicochemical. Particulars: buffer.
The subject of series [2] is LN-229. Kind of series: Cytotoxicity against human LN229 cells assessed as cell viability at 10 ug/ml incubated for 72 hrs by Guava ViaCount reagent based flow cytometry. Particulars: LN-229, 72 h, read-out: Activity. It counts as functional. The gist of the method:
(§1)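 Cells kept as semi-confluent monolayers in DMEM with 10% FBS, 50 U/ml penicillin and […], at 37 °C under 5% CO₂. Seeded at 2 × 10⁴ cells per well in 24-well plates. Compounds were made up as 10 mg/ml DMSO stocks, diluted into medium to a final 1 or 10 μg/ml, and left on the cells for 72 h.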

Series [3] has as its system LN-229. The series can be described thus: Cytotoxicity against human LN229 cells assessed as cell viability at 1 ug/ml incubated for 72 hrs by Guava ViaCount reagent based flow cytometry. Conditions: LN-229, 72 h, read-out: Activity. It counts as functional. In outline: as §1
Series [4] can be described thus: Solubility in organic solvents. It counts as physicochemical.

Regarding `CN1C(=O)C(=CNc2ccccc2)C(=O)N(C)C1=O`, the solubility result in series [1] and in series [4] was “Insoluble” each time. In addition, the viability at 10 µg/mL in the series with LN-229 [2] was 96.1%. Besides, the viability at 1 µg/mL in the series with LN-229 [3] was 95%.
For the compound `CN1C(=O)/C(=C/Nc2cccc3ccccc23)C(=O)NC1=S`, in the series with LN-229 [2], the viability at 10 µg/mL was 78.3%. Further, the viability at 1 µg/mL in the series with LN-229 [3] is 90%.
For `O=C1NC(=S)NC(=O)C1=CNc1ccc2cc3ccccc3cc2c1`, in that order: 11% and 83.3%.
For `O=C1NC(=O)C(=CNc2cccc3c2C(=O)c2ccccc2C3=O)C(=O)N1`, in that order: 22.1% and 31.9%.
For `O=C1NC(=S)NC(=O)C1=CNc1ccc(-c2ccccc2)cc1`, in the series with LN-229 [2], the viability at 10 µg/mL was determined as 13.8%. Further, the viability at 1 µg/mL with LN-229 [3] worked out at 95.3%.
Consider `CN1C(=O)/C(=C/Nc2ccc3ccccc3c2)C(=O)NC1=S`, for which the viability at 10 µg/mL in the series on LN-229 [2] worked out at 84.5%. In the series on LN-229 [3], the viability at 1 µg/mL was found to be 94.6%.
Turning to `CN1C(=O)NC(=O)/C(=C\Nc2ccc3ccccc3c2)C1=O`, the viability at 10 µg/mL with LN-229 [2] was found to be 56%. In the series with LN-229 [3], the viability at 1 µg/mL was 90%.
As to `CN1C(=O)NC(=O)/C(=C/Nc2ccccc2)C1=O`, the solubility entry in series [1] and in series [4] was “Insoluble” each time. Besides, in the series on LN-229 [2], the viability at 10 µg/mL was 95%. For the same compound, the viability at 1 µg/mL in the series with LN-229 [3] came out at 94.9%.
Take `CN1C(=O)C(=CNc2ccc3c(c2)C(=O)c2ccccc2C3=O)C(=O)N(C)C1=O`: the viability at 10 µg/mL in the series on LN-229 [2] was determined as 68.3%. Further, the viability at 1 µg/mL with LN-229 [3] was 92.4%.
On the same counts, the results for `CN1C(=O)NC(=O)/C(=C\Nc2cccc3ccccc23)C1=O` are 94.5% and 89%.
Take `O=C1NC(=S)NC(=O)C1=CNc1ccc2ccccc2c1`: the viability at 10 µg/mL with LN-229 [2] was determined as 94.4%. Further, the viability at 1 µg/mL in the series with LN-229 [3] amounted to 96.5%.
For `O=C1NC(=S)NC(=O)C1=CNc1cccc2c1C(=O)c1ccccc1C2=O`, in that order: 48.6% and 65%.
In the case of `CN1C(=O)NC(=O)/C(=C\Nc2ccc(-c3ccccc3)cc2)C1=O`, in the series with LN-229 [2], the viability at 10 µg/mL is 93.5%. Further, the viability at 1 µg/mL in the series on LN-229 [3] was 96.9%.
With `CN1C(=O)/C(=C\Nc2ccccc2)C(=O)NC1=S`, the solubility result in series [1] and in series [4] was “Insoluble” each time. Also, the viability at 10 µg/mL with LN-229 [2] is 94.3%. Also, the viability at 1 µg/mL in the series on LN-229 [3] is 94.3%.
Take `CN1C(=O)/C(=C/Nc2ccc3c(c2)C(=O)c2ccccc2C3=O)C(=O)NC1=S`: the viability at 10 µg/mL in the series with LN-229 [2] was determined as 17.2%. Further, the viability at 1 µg/mL in the series with LN-229 [3] turned out to be 80.8%.
On the same counts, the results for `O=C1NC(=O)N(c2ccc([N+](=O)[O-])cc2)C(=O)/C1=C/Nc1cccc2c1C(=O)c1ccccc1C2=O` are 10.4% and 75.8%.
As to `O=C1NC(=O)N(c2ccccc2)C(=O)/C1=C/Nc1cccc2c1C(=O)c1ccccc1C2=O`, the viability at 10 µg/mL in the series on LN-229 [2] came to 29.2%. Moreover, the viability at 1 µg/mL in the series on LN-229 [3] was 66.3%.
Consider `O=C1NC(=O)N(c2ccccc2)C(=O)/C1=C/Nc1ccc2c(c1)C(=O)c1ccccc1C2=O`, for which the viability at 10 µg/mL in the series with LN-229 [2] worked out at 76.5%. In addition, the viability at 1 µg/mL in the series with LN-229 [3] stood at 87.6%.
For `O=C1NC(=O)C(=CNc2ccc3c(c2)C(=O)c2ccccc2C3=O)C(=O)N1`, in that order: 17.2% and 82.9%.
On the same counts, the results for `CN1C(=O)NC(=O)/C(=C\Nc2ccc3cc4ccccc4cc3c2)C1=O` are 9.4% and 60.3%.
On the same counts, the results for `CN1C(=O)/C(=C/Nc2ccc(-c3ccccc3)cc2)C(=O)NC1=S` are 89.6% and 97%.
Take `CN1C(=O)C(=CNc2ccc3cc4ccccc4cc3c2)C(=O)N(C)C1=O`: in the series with LN-229 [2], the viability at 10 µg/mL was found to be 60.8%. Further, the viability at 1 µg/mL in the series with LN-229 [3] was found to be 88.1%.
In the case of `CN1C(=O)/C(=C/Nc2ccc3cc4ccccc4cc3c2)C(=O)NC1=S`, the viability at 10 µg/mL in the series on LN-229 [2] was determined as 3.7%. Besides, the viability at 1 µg/mL with LN-229 [3] came out at 75%.
Turning to `CN1C(=O)NC(=O)/C(=C\Nc2ccc3c(c2)C(=O)c2ccccc2C3=O)C1=O`, the viability at 10 µg/mL in the series with LN-229 [2] was determined as 28.9%. In addition, in the series with LN-229 [3], the viability at 1 µg/mL came out at 89.7%.
For `CN1C(=O)C(=CNc2ccc(-c3ccccc3)cc2)C(=O)N(C)C1=O`, in that order: 94.6% and 94.8%.
For `CN1C(=O)C(=CNc2cccc3c2C(=O)c2ccccc2C3=O)C(=O)N(C)C1=O`, in that order: 86.3% and 94.7%.
On the same counts, the results for `O=C1NC(=O)N(c2ccc([N+](=O)[O-])cc2)C(=O)/C1=C/Nc1ccc2c(c1)C(=O)c1ccccc1C2=O` are 61.8% and 88.2%.
Take `O=C1NC(=O)C(=CNc2ccccc2)C(=O)N1`: the solubility entry in series [1] and in series [4] was “Insoluble” throughout. In addition, the viability at 10 µg/mL with LN-229 [2] was found to be 96.1%. In the series with LN-229 [3], the viability at 1 µg/mL stood at 96.2%.
For `O=C1NC(=O)C(=CNc2cccc3ccccc23)C(=O)N1`, the viability at 10 µg/mL in the series with LN-229 [2] stood at 95.1%. In addition, the viability at 1 µg/mL in the series on LN-229 [3] was determined as 93.2%.
For `O=C1NC(=O)C(=CNc2ccc3ccccc3c2)C(=O)N1`, the viability at 10 µg/mL with LN-229 [2] was determined as 82.4%. In the series with LN-229 [3], the viability at 1 µg/mL stood at 92.4%.
On the same counts, the results for `CN1C(=O)C(=CNc2ccc3ccccc3c2)C(=O)N(C)C1=O` are 86.6% and 90.5%.
For `O=C1NC(=S)NC(=O)C1=CNc1ccc2c(c1)C(=O)c1ccccc1C2=O`, in that order: 12.3% and 87.4%.
As to `CN1C(=O)/C(=C/Nc2cccc3c2C(=O)c2ccccc2C3=O)C(=O)NC1=S`, the solubility entry in series [1] and in series [4] was “Insoluble” throughout.
On to `O=C1NC(=O)C(=CNc2ccc(-c3ccccc3)cc2)C(=O)N1`, for which, in the series on LN-229 [2], the viability at 10 µg/mL was determined as 85.5%. For the same compound, the viability at 1 µg/mL in the series with LN-229 [3] was 92.6%.
For `CN1C(=O)C(=CNc2cccc3ccccc23)C(=O)N(C)C1=O`, in that order: 95.4% and 94.5%.
As to `O=C1NC(=S)NC(=O)C1=CNc1ccccc1`, the solubility entry in series [1] and in series [4] was “Insoluble” each time. The viability at 10 µg/mL with LN-229 [2] came to 95.3%. For the same compound, in the series on LN-229 [3], the viability at 1 µg/mL turned out to be 96.5%.
For `CN1C(=O)NC(=O)/C(=C\Nc2cccc3c2C(=O)c2ccccc2C3=O)C1=O`, in the series with LN-229 [2], the viability at 10 µg/mL is 35.3%. The viability at 1 µg/mL in the series on LN-229 [3] came out at 84.8%.
